ChEMBL document CHEMBL4354867, “Validation and Characterization of Five Distinct Novel Inhibitors of Human Cytomegalovirus” (J Med Chem, 2020)
Calls of active or inactive are those of the source. The rule behind the calls is not given here.

How the values were obtained:
Human alphaherpesvirus 2 = assay: Antiviral activity against HSV 2 infected in African green monkey Vero cells assessed as reduction in plaque formation incubated for 36 hrs by crystal violet staining based assay; assay type: functional, organism-based; details: vero
Outline: (§1)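 Plaque reduction in Vero cells: virus adsorbed 60 min, then compound added in a carboxymethylcellulose overlay. Plaques counted after 36 h by crystal violet staining.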

Human betaherpesvirus 5 [1] = assay: Antiviral activity against HCMV TB40 infected in human HFF cells assessed as reduction in plaque formation treated with compound following viral infection and incubated for 8 to 10 days by crystal violet staining based assay; assay type: functional, organism-based; details: Human betaherpesvirus 5, TB40, HFF
HFF = assay: Cytotoxicity against human HFF cells assessed as reduction in cell viability incubated for 72 hrs or 10 days by MTT assay; assay type: cell-based
Outline: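 MTT assay on uninfected cells exposed to compound for 72 h or 8–10 days, matching the antiviral assay durations. MTT (5 mg/mL stock in PBS) added, then 2–3 h at 37 °C. Formazan absorbance read at 560 nm.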

Human betaherpesvirus 5 [2] = assay: Inhibition of viral protein expression in HCMV Towne infected in human HFF cells assessed as reduction in UL44 expression at 3 uM treated with compound following viral infection at MOI of 1 PFU/cell measured at 72 hrs post infection by Western blot analysis; assay type: functional, organism-based; details: strain Towne
Outline: (§2)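 HFFs infected with HCMV Towne (MOI 1), then treated with compound. Lysates taken at 72 hpi, equal protein loaded on 8–10% Tris-glycine SDS-PAGE and transferred to PVDF. Primary antibodies overnight at 4 °C, HRP secondary, chemiluminescent detection; β-actin as loading control.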

Human betaherpesvirus 5 [3] = assay: Inhibition of viral protein expression in HCMV Towne infected in human HFF cells assessed as reduction in pp65 expression at 3 uM treated with compound for 24 hrs followed by viral infection at MOI of 0.01 PFU/cell measured at 72 hrs post infection by Western blot analysis; assay type: functional, organism-based; details: strain Towne
Outline: (§3)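 HFFs pretreated with compound, then infected with HCMV Towne at MOI 1, 0.1 or 0.01. Viral proteins in cell lysates detected at 72 hpi by SDS-PAGE (8–10%), PVDF transfer and chemiluminescent immunoblot. Images from a representative experiment.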

Human betaherpesvirus 5 [4] = assay: Antiviral activity against HCMV TB40 infected in human HFF cells assessed as reduction in plaque formation at 1 to 10 uM treated with compound following viral infection at MOI of 100 PFU/ml and measured after 10 days by crystal violet staining based assay; assay type: functional, organism-based
Human betaherpesvirus 5 [5] = assay: Inhibition of viral protein expression in HCMV Towne infected in human HFF cells assessed as reduction in pp65 expression at 3 uM treated with compound following viral infection at MOI of 1 PFU/cell measured at 72 hrs post infection by Western blot analysis; assay type: functional, organism-based; details: strain Towne; outline: as §2
Human betaherpesvirus 5 [6] = assay: Inhibition of viral protein expression in HCMV Towne infected in human HFF cells assessed as reduction in IE2 expression at 3 uM treated with compound for 24 hrs followed by viral infection at MOI of 1 PFU/cell measured at 72 hrs post infection by Western blot analysis; assay type: functional, organism-based; details: strain Towne; outline: as §3
Human betaherpesvirus 5 [7] = assay: Inhibition of viral protein expression in HCMV Towne infected in human HFF cells assessed as reduction in IE1 expression at 3 uM treated with compound for 24 hrs followed by viral infection at MOI of 0.01 PFU/cell measured at 72 hrs post infection by Western blot analysis; assay type: functional, organism-based; details: strain Towne; outline: as §3
[8] = Antiviral activity against Mouse Cytomegalovirus Smith (ATCC VR-1399) infected in mouse MEF cells assessed as reduction in plaque formation measured after 3 days by crystal violet staining based assay; assay type: functional, cell-based, Murine cytomegalovirus (strain Smith); details: mef
Outline: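 Plaque reduction with MCMV Smith in mouse embryonic fibroblasts, with compound in a carboxymethylcellulose overlay. Assay ended at 3 days and plaques counted after crystal violet staining.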

Human alphaherpesvirus 1 = assay: Antiviral activity against HSV 1 infected in African green monkey Vero cells assessed as reduction in plaque formation incubated for 36 hrs by crystal violet staining based assay; assay type: functional, organism-based; details: vero; outline: as §1
Human betaherpesvirus 5 [9] = assay: Inhibition of viral protein expression in HCMV Towne infected in human HFF cells assessed as reduction in IE1 expression at 3 uM treated with compound for 24 hrs followed by viral infection at MOI of 1 PFU/cell measured at 72 hrs post infection by Western blot analysis; assay type: functional, organism-based; details: strain Towne; outline: as §3
Human betaherpesvirus 5 [10] = assay: Inhibition of viral protein expression in HCMV Towne infected in human HFF cells assessed as reduction in IE2 expression at 3 uM treated with compound for 24 hrs followed by viral infection at MOI of 0.01 PFU/cell measured at 72 hrs post infection by Western blot analysis; assay type: functional, organism-based; details: strain Towne; outline: as §3
Human betaherpesvirus 5 [11] = assay: Antiviral activity against HCMV Towne infected in human HFF cells assessed as reduction in plaque formation treated with compound following viral infection and incubated for 8 to 10 days by crystal violet staining based assay; assay type: functional, organism-based; details: Human betaherpesvirus 5, strain Towne
Human betaherpesvirus 5 [12] = assay: Inhibition of viral protein expression in HCMV Towne infected in human HFF cells assessed as reduction in UL44 expression at 3 uM treated with compound for 24 hrs followed by viral infection at MOI of 0.01 PFU/cell measured at 72 hrs post infection by Western blot analysis; assay type: functional, organism-based; details: strain Towne; outline: as §3
Human betaherpesvirus 5 [13] = assay: Antiviral activity against GCV-resistant HCMV Towne infected in human HFF cells assessed as reduction in plaque formation at 0.1 to 10 uM treated with compound for 24 hrs followed by viral infection at MOI of […] and measured after 10 days by crystal violet staining based assay; assay type: functional, organism-based; details: strain Towne
Outline: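 Overlay of DMEM with 0.5% carboxymethylcellulose and 4% FBS, 37 °C. After 10 days plaques stained with crystal violet and counted. Data are mean ± SD of triplicates from a representative experiment.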

Human betaherpesvirus 5 [14] = assay: Antiviral activity againstpp28-luciferase expressing HCMV Towne infected in human HFF cells assessed as reduction in viral replication treated with compound following viral infection at MOI of 1 PFU/cells measured after 3 days in presence of GCV by luciferase reporter gene assay; assay type: functional, organism-based; details: Human betaherpesvirus 5, strain Towne, 72 h
Outline: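 HFFs in 96-well plates were infected with pp28-luciferase Towne HCMV, in which luciferase is driven by the UL99 late promoter, at MOI 1. A dose-response of each drug alone gave its EC₅₀. Combinations started at twice each EC₅₀ in DMEM with 4% FBS, followed by two-fold serial dilutions, and were added after infection. Luciferase was read in cell lysates at 72 hpi. The Bliss ratio is observed over expected inhibition.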

Human betaherpesvirus 5 [15] = assay: Antiviral activity against HCMV Towne infected in human HFF cells assessed as reduction in viral entry into host cell by measuring nuclear localization of pp65 at 3 uM treated with compound for 24 hrs followed by viral infection at MOI of 0.1 PFU/cell measured at 2 hrs post infection by immunofluorescence microscopy; assay type: functional, organism-based; details: strain Towne
Outline: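 HFFs on chamber slides pretreated 24 h with compound diluted in serum-free medium, then infected with HCMV Towne for 2 h. Heparin 30 μM as positive entry-block control. Cells methanol-fixed, then stained with anti-pp65 (1:50) and rhodamine anti-mouse IgG, with DAPI. Nuclear pp65 viewed by fluorescence microscopy at 40x; repeated three times.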

Human betaherpesvirus 5 [16] = assay: Inhibition of viral protein expression in HCMV Towne infected in human HFF cells assessed as reduction in UL84 expression at 3 uM treated with compound for 24 hrs followed by viral infection at MOI of 0.01 PFU/cell measured at 72 hrs post infection by Western blot analysis; assay type: functional, organism-based; details: strain Towne; outline: as §3
Human betaherpesvirus 5 [17] = assay: Inhibition of viral protein expression in HCMV Towne infected in human HFF cells assessed as reduction in IE1 expression at 3 uM treated with compound following viral infection at MOI of 1 PFU/cell measured at 72 hrs post infection by Western blot analysis; assay type: functional, organism-based; details: strain Towne; outline: as §2

For `COc1ccc(Cl)cc1C(=O)Nc1ccc(NC(=O)c2ccco2)cc1`, the EC50 (Human alphaherpesvirus 2) was “Not Active”, the EC50 (Human betaherpesvirus 5 [1]) was 120 nM and the CC50 (HFF) was > 500000 nM. The inhibition (Human betaherpesvirus 5 [2]) was “inactive”, the inhibition (Human betaherpesvirus 5 [3]) was “Active” and the Activity (Human betaherpesvirus 5 [4]) was “Active”. The inhibition (Human betaherpesvirus 5 [5]) was “inactive”, the inhibition (Human betaherpesvirus 5 [6]) was “inactive” and the inhibition (Human betaherpesvirus 5 [7]) was “Active”. The EC50 [8] was “Not Active”, the EC50 (Human alphaherpesvirus 1) was “Not Active” and the inhibition (Human betaherpesvirus 5 [9]) was “inactive”. The inhibition (Human betaherpesvirus 5 [10]) was “Active”, the EC50 (Human betaherpesvirus 5 [11]) was 550 nM and the inhibition (Human betaherpesvirus 5 [12]) was “Active”. For the same compound, the Activity (Human betaherpesvirus 5 [13]) was “Active”, the EC50 (Human betaherpesvirus 5 [14]) was 720 nM and the Activity (Human betaherpesvirus 5 [15]) was “Active”. The inhibition (Human betaherpesvirus 5 [16]) was “Active” and the inhibition (Human betaherpesvirus 5 [17]) was “inactive”.
